# Experimental data published in ChEMBL document CHEMBL6078622, “Enhancing outer membrane permeability of tetracycline antibiotics in P. aeruginosa using TOB-CIP conjugates” (RSC Med Chem, 2024).
# Activity calls are given as the source filed them. The calls are words filed in the database; no cut-off is given here.
# Key:
# Pseudomonas aeruginosa [1] = experiment: Antibacterial activity against Pseudomonas aeruginosa PAO1 assessed as inhibition of visible bacterial growth by CLSI based broth-microdilution method; format: functional
# Acinetobacter baumannii = experiment: Antibacterial activity against Acinetobacter baumannii ATCC 17978 assessed as inhibition of visible bacterial growth by CLSI based broth-microdilution method; format: functional
# Pseudomonas aeruginosa [2] = experiment: Synergistic antibacterial activity against Pseudomonas aeruginosa PAO1 assessed as fold change in eravacycline MIC by checkerboard analysis relative to eravacycline alone; format: functional
# Pseudomonas aeruginosa [3] = experiment: Antibacterial activity against Pseudomonas aeruginosa PA259 assessed as inhibition of visible bacterial growth by CLSI based broth-microdilution method; format: functional
# Pseudomonas aeruginosa [4] = experiment: Antibacterial activity against Pseudomonas aeruginosa PA095 assessed as inhibition of visible bacterial growth by CLSI based broth-microdilution method; format: functional
# Pseudomonas aeruginosa [5] = experiment: Antibacterial activity against Pseudomonas aeruginosa PA200 assessed as inhibition of visible bacterial growth by CLSI based broth-microdilution method; format: functional
# Pseudomonas aeruginosa [6] = experiment: Synergistic antibacterial activity against Pseudomonas aeruginosa PA262 in presence of doxycycline by checkerboard assay; format: functional
# Pseudomonas aeruginosa [7] = experiment: Synergistic antibacterial activity against Pseudomonas aeruginosa PA264 in presence of doxycycline by checkerboard assay; format: functional
# Pseudomonas aeruginosa [8] = experiment: Synergistic antibacterial activity against Pseudomonas aeruginosa PA100036 in presence of doxycycline by checkerboard assay; format: functional
# Pseudomonas aeruginosa [9] = experiment: Synergistic antibacterial activity against Pseudomonas aeruginosa PA100036 in presence of eravacycline by checkerboard assay; format: functional
# Pseudomonas aeruginosa [10] = experiment: Synergistic antibacterial activity against Pseudomonas aeruginosa PA101243 in presence of tigecycline by checkerboard assay; format: functional
# Pseudomonas aeruginosa [11] = experiment: Synergistic antibacterial activity against Pseudomonas aeruginosa PA095 in presence of minocycline by checkerboard assay; format: functional
# Pseudomonas aeruginosa [12] = experiment: Synergistic antibacterial activity against Pseudomonas aeruginosa PA095 in presence of doxycycline by checkerboard assay; format: functional
# Pseudomonas aeruginosa [13] = experiment: Synergistic antibacterial activity against Pseudomonas aeruginosa PA200 in presence of tigecycline by checkerboard assay; format: functional
# Pseudomonas aeruginosa [14] = experiment: Antibacterial activity against Pseudomonas aeruginosa PA262 assessed as doxycycline MIC by CLSI based broth-microdilution method; format: functional
# Pseudomonas aeruginosa [15] = experiment: Antibacterial activity against Pseudomonas aeruginosa PA264 assessed as doxycycline MIC by CLSI based broth-microdilution method; format: functional
# Pseudomonas aeruginosa [16] = experiment: Antibacterial activity against Pseudomonas aeruginosa PA100036 assessed as minocycline MIC by CLSI based broth-microdilution method; format: functional
# Pseudomonas aeruginosa [17] = experiment: Antibacterial activity against Pseudomonas aeruginosa PA100036 assessed as doxycycline MIC by CLSI based broth-microdilution method; format: functional
# Pseudomonas aeruginosa [18] = experiment: Antibacterial activity against Pseudomonas aeruginosa PA100036 assessed as tigecycline MIC by CLSI based broth-microdilution method; format: functional
# Pseudomonas aeruginosa [19] = experiment: Antibacterial activity against Pseudomonas aeruginosa PA114228 assessed as doxycycline MIC by CLSI based broth-microdilution method; format: functional
# Pseudomonas aeruginosa [20] = experiment: Antibacterial activity against Pseudomonas aeruginosa PA095 assessed as eravacycline MIC by CLSI based broth-microdilution method; format: functional
# Pseudomonas aeruginosa [21] = experiment: Antibacterial activity against Pseudomonas aeruginosa PA200 assessed as minocycline MIC by CLSI based broth-microdilution method; format: functional
# Pseudomonas aeruginosa [22] = experiment: Antibacterial activity against Pseudomonas aeruginosa PA200 assessed as tigecycline MIC by CLSI based broth-microdilution method; format: functional
# Pseudomonas aeruginosa [23] = experiment: Synergistic antibacterial activity against Pseudomonas aeruginosa PA259 assessed as fractional inhibitory concentration index in presence of doxycycline by checkerboard assay; format: functional
# Pseudomonas aeruginosa [24] = experiment: Synergistic antibacterial activity against Pseudomonas aeruginosa PA259 assessed as fractional inhibitory concentration index in presence of tigecycline by checkerboard assay; format: functional
# Pseudomonas aeruginosa [25] = experiment: Synergistic antibacterial activity against Pseudomonas aeruginosa PA262 assessed as fractional inhibitory concentration index in presence of minocycline by checkerboard assay; format: functional
# Pseudomonas aeruginosa [26] = experiment: Synergistic antibacterial activity against Pseudomonas aeruginosa PA262 assessed as fractional inhibitory concentration index in presence of tigecycline by checkerboard assay; format: functional
# Pseudomonas aeruginosa [27] = experiment: Synergistic antibacterial activity against Pseudomonas aeruginosa PA264 assessed as fractional inhibitory concentration index in presence of eravacycline by checkerboard assay; format: functional
# Pseudomonas aeruginosa [28] = experiment: Synergistic antibacterial activity against Pseudomonas aeruginosa PA100036 assessed as fractional inhibitory concentration index in presence of tigecycline by checkerboard assay; format: functional
# Pseudomonas aeruginosa [29] = experiment: Synergistic antibacterial activity against Pseudomonas aeruginosa PA101243 assessed as fractional inhibitory concentration index in presence of minocycline by checkerboard assay; format: functional
# Pseudomonas aeruginosa [30] = experiment: Synergistic antibacterial activity against Pseudomonas aeruginosa PA101243 assessed as fractional inhibitory concentration index in presence of eravacycline by checkerboard assay; format: functional
# Pseudomonas aeruginosa [31] = experiment: Synergistic antibacterial activity against Pseudomonas aeruginosa PA095 assessed as fractional inhibitory concentration index in presence of tigecycline by checkerboard assay; format: functional
# Pseudomonas aeruginosa [32] = experiment: Synergistic antibacterial activity against Pseudomonas aeruginosa PA259 assessed as fold change in minocycline MIC by CLSI based broth-microdilution method relative to minocycline alone; format: functional
# Pseudomonas aeruginosa [33] = experiment: Synergistic antibacterial activity against Pseudomonas aeruginosa PA100036 assessed as fold change in doxycycline MIC by CLSI based broth-microdilution method relative to doxycycline alone; format: functional
# Pseudomonas aeruginosa [34] = experiment: Synergistic antibacterial activity against Pseudomonas aeruginosa PA100036 assessed as fold change in tigecycline MIC by CLSI based broth-microdilution method relative to tigecycline alone; format: functional
# Pseudomonas aeruginosa [35] = experiment: Synergistic antibacterial activity against Pseudomonas aeruginosa PA095 assessed as fold change in minocycline MIC by CLSI based broth-microdilution method relative to minocycline alone; format: functional
# Pseudomonas aeruginosa [36] = experiment: Synergistic antibacterial activity against Pseudomonas aeruginosa PA095 assessed as fold change in doxycycline MIC by CLSI based broth-microdilution method relative to doxycycline alone; format: functional
# Pseudomonas aeruginosa [37] = experiment: Synergistic antibacterial activity against Pseudomonas aeruginosa PA095 assessed as fold change in tigecycline MIC by CLSI based broth-microdilution method relative to tigecycline alone; format: functional
# Pseudomonas aeruginosa [38] = experiment: Synergistic antibacterial activity against Pseudomonas aeruginosa PA095 assessed as fold change in eravacycline MIC by CLSI based broth-microdilution method relative to eravacycline alone; format: functional
# Pseudomonas aeruginosa [39] = experiment: Synergistic antibacterial activity against Pseudomonas aeruginosa PA200 assessed as fold change in minocycline MIC by CLSI based broth-microdilution method relative to minocycline alone; format: functional
# Escherichia [40] = experiment: Synergistic antibacterial activity against Escherichia 94474 assessed as fold change in minocycline MIC by CLSI based broth-microdilution method relative to minocycline alone; format: functional
# Procedure, shortened: (§1)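 Checkerboard combination assay against E. coli EC107115 (MDR) and EC94474 (colistin-resistant), run in biological duplicates; the fold change is the tetracycline MIC in combination relative to its MIC alone.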
# Escherichia [41] = experiment: Synergistic antibacterial activity against Escherichia 107115 assessed as fold change in minocycline MIC by CLSI based broth-microdilution method relative to minocycline alone; format: functional; procedure, shortened: as §1
# Pseudomonas aeruginosa [42] = experiment: Antibacterial activity against Pseudomonas aeruginosa PAO1 assessed as inhibition of bacterial growth by measuring fold change in MIC in presence of 50 % fetal bovine serum by CLSI protocol based assay; format: functional
# Pseudomonas aeruginosa [43] = experiment: Antibacterial activity against Pseudomonas aeruginosa PA259 assessed as reduction in bacterial load by time kill assay; format: functional, organism-based
structure (smiles),measurement,setting,value
Cl.Cl.Cl.Cl.Cl.Cl.NC[C@H]1O[C@H](O[C@H]2[C@H](OCCCCCCCCCCCCNC(=O)c3cn(C4CC4)c4cc(N5CCNCC5)c(F)cc4c3=O)[C@@H](O[C@H]3O[C@H](CO)[C@@H](O)[C@H](N)[C@H]3O)[C@H](N)C[C@@H]2N)[C@H](N)C[C@@H]1O,MIC,Pseudomonas aeruginosa [1],> 128 µg/mL
same,MIC,Acinetobacter baumannii,> 128 µg/mL
same,fold change (FC),Pseudomonas aeruginosa [2],64
same,MIC,Pseudomonas aeruginosa [3],> 128 µg/mL
same,MIC,Pseudomonas aeruginosa [4],8 µg/mL
same,MIC,Pseudomonas aeruginosa [5],32 µg/mL
same,MIC,Pseudomonas aeruginosa [6],8 µg/mL
same,MIC,Pseudomonas aeruginosa [7],8 µg/mL
same,MIC,Pseudomonas aeruginosa [8],8 µg/mL
same,MIC,Pseudomonas aeruginosa [9],8 µg/mL
same,MIC,Pseudomonas aeruginosa [10],8 µg/mL
same,MIC,Pseudomonas aeruginosa [11],2 µg/mL
same,MIC,Pseudomonas aeruginosa [12],2 µg/mL
same,MIC,Pseudomonas aeruginosa [13],8 µg/mL
same,MIC,Pseudomonas aeruginosa [14],8 µg/mL
same,MIC,Pseudomonas aeruginosa [15],0.5 µg/mL
same,MIC,Pseudomonas aeruginosa [16],0.25 µg/mL
same,MIC,Pseudomonas aeruginosa [17],1 µg/mL
same,MIC,Pseudomonas aeruginosa [18],0.5 µg/mL
same,MIC,Pseudomonas aeruginosa [19],32 µg/mL
same,MIC,Pseudomonas aeruginosa [20],1 µg/mL
same,MIC,Pseudomonas aeruginosa [21],1 µg/mL
same,MIC,Pseudomonas aeruginosa [22],0.25 µg/mL
same,fractional inhibitory concentration index (FICI),Pseudomonas aeruginosa [23],0.008
same,fractional inhibitory concentration index (FICI),Pseudomonas aeruginosa [24],0.002
same,fractional inhibitory concentration index (FICI),Pseudomonas aeruginosa [25],0.008
same,fractional inhibitory concentration index (FICI),Pseudomonas aeruginosa [26],0.008
same,fractional inhibitory concentration index (FICI),Pseudomonas aeruginosa [27],0.008
same,fractional inhibitory concentration index (FICI),Pseudomonas aeruginosa [28],0.002
same,fractional inhibitory concentration index (FICI),Pseudomonas aeruginosa [29],0.25
same,fractional inhibitory concentration index (FICI),Pseudomonas aeruginosa [30],0.625
same,fractional inhibitory concentration index (FICI),Pseudomonas aeruginosa [31],0.265
same,fold change (FC),Pseudomonas aeruginosa [32],512
same,fold change (FC),Pseudomonas aeruginosa [33],128
same,fold change (FC),Pseudomonas aeruginosa [34],64
same,fold change (FC),Pseudomonas aeruginosa [35],8
same,fold change (FC),Pseudomonas aeruginosa [36],16
same,fold change (FC),Pseudomonas aeruginosa [37],2
same,fold change (FC),Pseudomonas aeruginosa [38],4
same,fold change (FC),Pseudomonas aeruginosa [39],64
same,fold change (FC),Escherichia [40],8
same,fold change (FC),Escherichia [41],32
same,fold change (FC),Pseudomonas aeruginosa [42],1
same,AC30,Pseudomonas aeruginosa [43],Active
